In ChEMBL document CHEMBL4732218, “Synthesis and biological evaluation of benzhydryl-based antiplasmodial agents possessing Plasmodium falciparum chloroquine resistance transporter (PfCRT) inhibitory activity” (Eur J Med Chem, 2021):
Calls of active or inactive are those of the source. No cut-off for these calls is given here.

Legend:
Plasmodium falciparum [1] = assay: Antimalarial activity against Plasmodium falciparum D10 by parasite lactate dehydrogenase assay; type: functional, organism-based
Plasmodium falciparum [2] = assay: Antimalarial activity against Plasmodium falciparum W2 by parasite lactate dehydrogenase assay; type: functional, organism-based
[3] = target: T1, Chloroquine resistance transporter (Plasmodium falciparum) (UniProt Q9N623); assay: Inhibition of Plasmodium falciparum Dd2 CRT expressed in Xenopus laevis oocyte assessed as inhibition of [3H]-CQ transport at 100 uM incubated for 1.5 hrs by microbeta scintillation counting method; type: cell-based
T1 sequence (whole entry): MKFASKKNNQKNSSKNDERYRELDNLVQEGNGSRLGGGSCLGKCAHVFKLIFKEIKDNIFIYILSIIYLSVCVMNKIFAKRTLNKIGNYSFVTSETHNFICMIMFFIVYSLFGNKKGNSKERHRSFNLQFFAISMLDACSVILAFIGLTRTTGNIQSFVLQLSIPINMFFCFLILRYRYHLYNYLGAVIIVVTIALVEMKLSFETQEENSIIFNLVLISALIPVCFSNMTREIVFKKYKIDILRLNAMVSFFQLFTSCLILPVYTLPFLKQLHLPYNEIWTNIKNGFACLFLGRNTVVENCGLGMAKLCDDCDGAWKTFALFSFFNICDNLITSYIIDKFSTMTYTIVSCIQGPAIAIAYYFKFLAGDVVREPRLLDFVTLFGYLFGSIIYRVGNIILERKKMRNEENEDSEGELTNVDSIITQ
In short: (§1)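 Xenopus oocytes expressing PfCRT Dd2 and non-expressing oocytes, stored at 16–18 °C in OR2+ buffer (pH 7.8), assayed 3-4 days post-injection. [3H]CQ (0.25 µM) influx measured over 1.5 h at 27.5 °C in pH 5.5 medium (96 mM NaCl, 10 mM MES/Tris) with 15 µM unlabeled CQ, scintillation counting. PfCRT-mediated transport = uptake in expressing minus non-expressing oocytes.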

[4] = target: T2, Chloroquine resistance transporter (Plasmodium falciparum, UniProt Q9N623); assay: Inhibition of Plasmodium falciparum Dd2 CRT expressed in Xenopus laevis oocyte assessed as inhibition of [3H]-CQ transport incubated for 1.5 hrs by microbeta scintillation counting method; type: cell-based; in short: as §1
T2 sequence (Q9N623 whole entry): T1 sequence (whole entry)

[5] = Cytotoxicity against mouse NIH/3T3 cells assessed as reduction in cell viability incubated for 24 hrs by neutral red dye uptake assay; type: cell-based, NIH3T3
In short: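 NIH3T3 cells, 5 × 10^4/well, cultured 24 h at 37 °C, 5% CO2, then exposed 24 h to compounds in DMSO at 8–160 µM; medium alone as negative control. Viability by Neutral Red uptake (3 h at 37 °C), dye extracted in acetic acid/ethanol, absorbance 540 nm. Three experiments, six replicates per concentration.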

Plasmodium berghei [6] = assay: Antimalarial activity against in Plasmodium berghei ANKA strain GFP-con infected in Balb/c mouse assessed as blocked of transmission activity to Anopheles stephensi by measuring reduction in […] in mosquito at 10 micromol/kg, ip treated first dose 3 days post infection and female mosquitos feed blood meal on day 4 after 1.5 hrs of dosing by direct exposure and measured on day 8 by fluorescence microscopic analysis (reference value: 357); type: functional; conditions: dose 10 µmol/kg; time 3 day
In short: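 P. berghei ANKA GFP-con, i.p. 10^7 infected RBC into 8–10-week BALB/c mice; on day 3 mice with ~5% parasitemia and gametocytes randomised, 3 per group. Dosed i.p. 10 µmol/kg on afternoon of day 3 and again day 4, 1.5 h before 1 h feed by ~150 female An. stephensi. Day 8: fluorescent midgut oocysts counted in 20–30 mosquitoes; triplicate cages; PBS control; two-tailed t-test.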

Plasmodium berghei [7] = assay: (§2) Antimalarial activity against liver stage Plasmodium berghei PbmCherryhsp70 sporozoites infected in human HepG2 cells assessed as reduction in parasite number at 8 uM incubated for 24 hrs followed by removal of media and supplemented with fresh media and further incubated for 24 hrs by phase contrast microscopic analysis relative to control; type: functional
In short: (§3)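 HepG2 cells (60000/well, seeded day before) infected 2 h with 20'000 PbmCherry_hsp70 sporozoites from An. stephensi salivary glands, then detached, pooled and treated from 2 hpi at graded concentrations with DMSO control. Medium changed 24 hpi; fixed 4% PFA at 48 hpi. Parasite number and size from mCherry signal by automated microscopy; 6 replicates; host growth checked by phase contrast; one-way ANOVA with Dunnett.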

Plasmodium berghei [8] = assay: as §2, with “size” for “number”, “2” for “8”, “analysis” for “analysis relative to control”; type: functional, organism-based; in short: as §3

Row | Compound | IC50 (Plasmodium falciparum [1]) [nM] | IC50 (Plasmodium falciparum [2]) [nM] | inhibition [3] | IC50 [4] [nM] | CC50 at 24 h [5] [nM] | Activity (Plasmodium berghei [6]) | inhibition at 8 µM (Plasmodium berghei [7]) [%] | inhibition (Plasmodium berghei [8])
1 | Clc1ccc(C(Nc2ccnc3cc(Cl)ccc23)c2ccc(CCN3CCCC3)cc2)cc1 (centres undefined) | 19 | 27 | inactive | – | – | – | – | –
2 | Clc1ccc(C(Nc2ccnc3cc(Cl)ccc23)c2ccc(CN3CCCCC3)cc2)cc1 (centres undefined) | 65 | 69 | inactive | – | – | – | – | –
3 | Oc1cccc(C(Nc2ccnc3cc(Cl)ccc23)c2ccc(CN3CCNCC3)cc2)c1 (centres undefined) | 179 | 475 | inactive | – | – | – | – | –
4 | COc1cccc(C(Nc2ccnc3cc(Cl)ccc23)c2ccc(CN3CCNCC3)cc2)c1 (centres undefined) | 40 | 75 | Active | – | – | – | – | –
5 | COc1cc(NC(c2ccc(CN3CCNCC3)cc2)c2cccc(Cl)c2)n2nc(C)nc2n1 (centres undefined) | 3700 | 920 | 98% | 12500 | < 3500 | – | – | –
6 | Clc1ccc(C(Nc2ccnc3cc(Cl)ccc23)c2ccc(CN3CCN(Cc4ccc(C(Nc5ccnc6cc(Cl)ccc56)c5cccc(Cl)c5)cc4)CC3)cc2)cc1 (centres undefined) | 595 | 460 | Active | 15600 | – | – | – | –
7 | COc1cc(NC(c2ccc(CN3CCNCC3)cc2)c2cccc(Cl)c2)c2ncccc2c1 (centres undefined) | 2800 | 2300 | 65% | 64000 | 19000 | 454 | – | –
8 | O=C(c1ccc(Cl)cc1)c1ccc(CN2CCNCC2)cc1 | > 15000 | 8600 | 22% | – | – | – | – | –
9 | OC(c1ccc(Cl)cc1)(c1ccc(CN2CCNCC2)cc1)c1ccnc2cc(Cl)ccc12 (centres undefined) | 2000 | 2000 | inactive | – | – | – | – | –
10 | Clc1ccc2c(NC(c3ccc(CN4CCNCC4)cc3)c3cccc(OCCOc4cccc(C(Nc5ccnc6cc(Cl)ccc56)c5ccc(CN6CCNCC6)cc5)c4)c3)ccnc2c1 (centres undefined) | – | – | Active | – | – | – | – | –
11 | COc1cc(NC(C)CCCN)c2ncccc2c1 (centres undefined) [PRIMAQUINE] | 5700 | 4400 | – | – | – | – | 50 | Active
12 | Clc1cccc(C(Nc2ccnc3cc(Cl)ccc23)c2ccc(CN3CCCCC3)cc2)c1 (centres undefined) | 84 | 88 | inactive | – | – | – | – | –
13 | OC(c1ccc(Cl)cc1)c1ccc(CCN2CCCC2)cc1 (centres undefined) | > 15000 | > 15000 | 22% | – | – | – | – | –
14 | Clc1cccc(C(Nc2ccnc3cc(Cl)ccc23)c2ccc(CCN3CCCC3)cc2)c1 (centres undefined) | 23 | 22 | inactive | – | – | – | – | –
15 | Clc1ccc(C(c2ccc(CN3CCNCC3)cc2)c2ccnc3cc(Cl)ccc23)cc1 (centres undefined) | 3700 | 2700 | inactive | – | – | – | – | –
16 | OC(c1ccc(Cl)cc1)c1ccc(CN2CCNCC2)cc1 (centres undefined) | > 15000 | 11000 | 22% | – | – | – | – | –
17 | COc1cc(NC(c2ccc(CN3CCCC3)cc2)c2cccc(Cl)c2)c2ncccc2c1 (centres undefined) | 4500 | 3700 | 65% | 55000 | 28000 | 491 | – | –
